Holding throughout (assay type): functional
Experiment [1] relates to Nonomuraea. The experiment can be described thus: Antimicrobial activity against Nonomuraea sp. ATCC 39727. In outline:
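MIC taken from population analysis profiles. Sonicated mycelium from exponential-phase SM cultures (about 48 h, 28°C, shaken) was suspended in 0.9% NaCl. Up to 10⁷ CFU were spread per SM agar plate containing a range of glycopeptide concentrations and incubated 15 days at 28°C. Colonies were counted for the surviving fraction. MIC is the concentration inhibiting 99.99% of the population; mean of three independent experiments.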

Experiment [2] relates to Nonomuraea. Kind of experiment: Microbicidal activity against Nonomuraea sp. ATCC 39727 at 5000 ug/ml after 24 hrs. The essentials: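 MBC: sonicated mycelium was grown in SM flasks for three generations, then given increasing antibiotic concentrations for a further 24 h. It was washed with physiological saline, diluted and plated on antibiotic-free SM agar for about 15 days at 28°C to give the surviving fraction. Under 0.1% survival counted as bactericidal; mean of three experiments.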

The next experiment has as its system Streptomyces coelicolor. Kind of experiment: Antimicrobial activity against Streptomyces coelicolor.
Experiment [3] concerns Nonomuraea. Kind of experiment: Antimicrobial activity against vanY-deficient Nonomuraea sp. ATCC 39727. The essentials: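 The ΔvanY mutant replaces the vanY coding sequence with the aac(3)IV cassette. Its sonicated exponential-phase mycelium (SM, 28°C, about 48 h) was plated, up to 10⁷ CFU, on SM agar carrying graded glycopeptide concentrations and incubated 15 days at 28°C. MIC is the concentration inhibiting 99.99% of the population, read from the population analysis profile.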

The test system of experiment [4] is Nonomuraea. The experiment can be described thus: Antimicrobial activity against Nonomuraea sp. ATCC 39727 selected after 0.25 ug/ml of teicoplanin exposure. In outline: (§1)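 Exponential-phase mycelium (about 48 h, 28°C, shaken, in SM) was exposed to the inducing glycopeptide for 24 h. It was then harvested, suspended in 0.9% NaCl and sonicated. Up to 10⁷ CFU were spread on SM agar with a glycopeptide concentration series and incubated 15 days at 28°C. MIC was taken from the population analysis profile as the concentration inhibiting 99.99% of colonies. Values are the mean of three independent experiments.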

In experiment [5] the test system is Nonomuraea. The experiment can be described thus: Antimicrobial activity against Nonomuraea sp. ATCC 39727 selected after 0.5 ug/ml of A40926 exposure. The essentials: as §1
For another experiment, the system named is Streptomyces venezuelae. The experiment can be described thus: Antimicrobial activity against Streptomyces venezuelae ATCC 10595 harboring vanY gene. In outline:
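Population analysis profile: 10⁷ spores of each strain were plated on MYM agar containing graded antibiotic levels and incubated 3 days. Surviving colonies were counted, and MIC was taken as the concentration inhibiting growth of 99.99% of the population.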

In experiment [6] the test system is Nonomuraea. The experiment can be described thus: Antimicrobial activity against Nonomuraea sp. ATCC 39727 selected after 12 ug/ml of compound exposure. The essentials:
as §1

For experiment [7], the system named is Actinoplanes teichomyceticus. The experiment can be described thus: Antimicrobial activity against Actinoplanes teichomyceticus.

≈ marks a conversion by molar mass, not a printed value. Calls of active or inactive are those of the source. The rule behind the calls is not given here.

Data on two compounds can be found in ChEMBL document CHEMBL1255482, “Novel mechanism of glycopeptide resistance in the A40926 producer Nonomuraea sp. ATCC 39727” (2010).

A word on the MIC: it is the least concentration at which growth counts as inhibited. For the compound `CN[C@H](CC(C)C)C(=O)N[C@H]1C(=O)N[C@@H](CC(N)=O)C(=O)N[C@H]2C(=O)N[C@H]3C(=O)N[C@H](C(=O)N[C@H](C(=O)O)c4cc(O)cc(O)c4-c4cc3ccc4O)[C@H](O)c3ccc(c(Cl)c3)Oc3cc2cc(c3O[C@@H]2O[C@H](CO)[C@@H](O)[C@H](O)[C@H]2O[C@H]2C[C@](C)(N)[C@H](O)[C@H](C)O2)Oc2ccc(cc2Cl)[C@H]1O` [VANCOMYCIN], the MIC came out at 19.5 µg/mL (≈ 13.5 µM) against Nonomuraea [1]; 100 µg/mL (≈ 69 µM) in the experiment with Streptomyces coelicolor; 4 µg/mL (≈ 2.76 µM) against Nonomuraea [3]; 27 µg/mL with Nonomuraea [4]; 35 µg/mL (≈ 24.2 µM) in the experiment with Nonomuraea [5]; 20 µg/mL (≈ 13.8 µM) in the experiment with Nonomuraea [6]. The same compound showed an MIC in experiment [7] of 90 µg/mL (≈ 62.1 µM). Besides, the result in the experiment with Nonomuraea [2] and in the experiment on Streptomyces venezuelae was inactive.
Take `NC[C@H]1O[C@H](O[C@H]2[C@H](O)[C@@H](O[C@H]3O[C@H](CO)[C@@H](O)[C@H](N)[C@H]3O)[C@H](N)C[C@@H]2N)[C@H](O)[C@@H](O)[C@@H]1O`: in the experiment with Nonomuraea [2], the result was Active.
